# Assay: Toxicity liver stage against HepG2, at 10uM
# Format: cell-based
# Parameters: test concentration 10 uM, cell line HepG2-A16-CD81EGFP
# Conditions: human, HepG2-A16-CD81EGFP cells; read-out: INHIBITION
# In short: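 Uninfected HepG2-A16-CD81EGFP cells, 3 × 10^3 per well, 1536-well, plated on prespotted compound at 10 μM final, parasite-free screening media added to match infected plates; puromycin 10 μM positive, DMSO 0.5% negative; run in parallel with 48 h PbLuc assay at 37 °C, 5% CO2; viability by CellTiter-Glo luminescence, normalized to controls.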
row,SMILES,cytotoxicity at 10 µM
1,COCC(=O)N[C@H](C)c1onc(-c2ccc(F)cc2)c1C(=O)O,-8.15%
2,CCCC(O)CN1CCC(=O)N(CC)Cc2cc3c(cc21)OCO3 (stereo not given),-18.5%
3,O=C1CCNc2cc3c(cc2CN1Cc1ccco1)OCO3,6.36%
4,CCN1Cc2cc(F)ccc2N(C(=O)C2CCC2)CCC1=O,-41.2%
5,Cc1cc2ccccc2n1CC(=O)N[C@@H](C)C(=O)O,0.77%
6,Cc1cc(C)nc(N2CCC(C(=O)Nc3n[nH]c(CC(C)C)n3)CC2)n1,5.61%
7,Cn1cnnc1SCCCNC(=O)Nc1ncccn1,0.252%
8,COc1ccc(CC(C)(O)CNC(=O)NCc2cccs2)cc1 (stereo not given),5.62%
9,COC(=O)N1CCc2ccccc2C1C(=O)NCc1ccco1 (stereo not given),-1.94%
10,O=C(Cc1ccccn1)N1C[C@@H](Oc2cccnc2)[C@H]2OCCC[C@H]21,7.8%
11,Cc1csc([C@H]2C[C@@H]3CCN(C(=O)c4ccnnc4)C[C@H]3O2)n1,-1.95%
12,CCc1c(C)n(CC(C)=O)c2nc3ccccc3n2c1=O,5.44%
13,O=C1CC(c2ccccc2F)c2c(n3ccsc3nc2=O)N1 (stereo not given),-5.93%
14,CCCN(C(=O)COCC)c1cccc(C)c1,0.727%
15,Cc1nc2[nH]cnc(NCCCN3CCOCC3)c-2n1,-13.3%
16,Cc1nn(C)c(C)c1NC(=O)CCn1ncc2c(C)cccc21,-10.8%
17,CNC(=O)[C@@H]1CN(Cc2ccccc2)C[C@H]1C(=O)c1ccc(F)cc1,-0.17%
18,CC(c1cc(O)nc(NC2CCCC2)n1)n1ncc2ccccc2c1=O (stereo not given),22.9%
19,CCn1ncc(S(=O)(=O)N[C@@H]2CC[C@@H](n3ccnc3)[C@@H]2O)c1C,-3.4%
20,Cc1ccnc(C2CCN(C(=O)CCn3ncc4ccccc43)C2)n1 (stereo not given),-22.3%
21,CCn1cc(CN2CCN(CC(O)c3ccc(C)cc3C)CC2)cn1 (stereo not given),-24.6%
22,c1ccc(-c2cc(CNCCN3CCOCC3)c3nnnn3c2)cc1,-17.6%

row,SMILES,cytotoxicity at 10 µM
1,c1ccc(CN2CCC(c3nccnc3-n3ccnc3)CC2)cc1,-19.6%
2,Cc1cc(C2CCCN2C(=O)Nc2cn[nH]c2)on1 (stereo not given),1.24%
3,CN1N=C(C(=O)NCCc2csc(-c3ccccc3)n2)CCC1=O,0.621%
4,Cc1ccc(C2CSCCN2C(=O)NCc2cccnc2)cc1 (stereo not given),5.48%
5,CCC(C)Oc1cc(C(=O)N(c2cccnc2)C(C)C)ccn1 (stereo not given),8.77%
6,COc1cc(NC(=O)N(C)CCC2CC2)ncn1,-1.3%
7,Cn1nc(Br)c2c(=O)n(CCc3ccccc3)cnc21,-1.4%
8,CCc1c(C(=O)N2CCOC(C)(C)C2)cnn1-c1ccccn1,-7.92%
9,COC(=O)C1(NCC(=O)Nc2cc(C)ccc2OC)CCCCC1,4.02%
10,N#CC1(NC(=O)c2nccc3ccccc23)CCSCC1,8.8%
11,Cc1cc(Cn2c(=O)c3c(C(F)(F)F)cc(C)nc3n2C)on1,-0.976%
12,CNC(=O)CC1CCN(C(=O)NCC2(c3ccccc3F)CC2)CC1,4.27%
13,CC(C)c1nc(C2CCCN2C(=O)c2ccc3nncn3c2)no1 (stereo not given),-10.3%
14,CCS(=O)(=O)c1ccc(N2CCC(NC(=O)c3ccccn3)CC2)cc1,10.8%
15,CC1CCN(C)c2ccccc2N1C(=O)c1ccc(=O)n(C)n1 (stereo not given),1.53%
16,Cc1nnc(C(NS(=O)(=O)c2cc(F)c(C)cc2F)C(C)C)[nH]1 (stereo not given),-5.19%
17,Cc1ccc(S(=O)(=O)NC(C)C#N)cc1Br (stereo not given),0.727%
18,CC(NC(=O)CCS(=O)(=O)C1CCCC1)c1nc(-c2ccccc2)c[nH]1 (stereo not given),1.05%
19,O=C(CCC1CCCO1)NCc1ccc(Br)cc1F (stereo not given),1.6%
20,CN(CC1CCCN(S(C)(=O)=O)C1)c1cnn(C)c1 (stereo not given),2.56%
21,CNS(=O)(=O)c1csc(C(=O)N(C)Cc2sccc2C)c1,16.4%
22,CN(Cc1cccs1)C(=O)Cn1cc(NC(=O)C(C)(C)C)cn1,-3.52%

row,SMILES,cytotoxicity at 10 µM
1,Cc1ccc(CNCc2nnc3n2CCCC3C(F)(F)F)o1 (stereo not given),19.5%
2,CCc1nc(CNC(=O)Nc2ccc(C(=O)NC)cc2C)cs1,16.4%
3,Cc1ccc(C(C)NC(=O)Cc2c(C)nc3c(c2C)c(=O)[nH]n3C)o1 (stereo not given),-16.3%
4,O=C(Nc1cccc(CN2CCOC2=O)c1)N1CCOCC1,-8.6%
5,CC(C)S(=O)(=O)NCC1CCCN(C(=O)c2cccnc2)C1 (stereo not given),-7.16%
6,O=C1NCCO[C@H]2CN(C(=O)Cc3csc4ccccc34)CC[C@@H]12,-101%
7,COC[C@H]1CC[C@H]2[C@H](CCN2S(=O)(=O)c2ccccc2)O1,-1.45%
8,O=C(c1ccnnc1)N1C[C@H](OCC2CCOCC2)[C@H]2OCCC[C@H]21,3.86%
9,Cc1noc(C)c1CN(C)C(=O)CN1CC(c2ccccc2)CC1=O (stereo not given),-2.4%
10,CNc1ncccc1CN1CCN(c2cc(NC3CC3)nc(N)n2)CC1,-6.58%
11,CCCN1CCCn2nc(CNC(=O)CN(C)C3CCCC3)cc2C1,-0.992%
12,c1cncc(NCCNC2CCCNC2)c1 (stereo not given),-4.5%
13,O=C(NC1CC(=O)N(C2Cc3ccccc3C2)C1)c1ccsc1 (stereo not given),-1.98%
14,CC(C)Cc1cc(C(=O)N2CCC(Oc3cccnc3)CC2)n(C)n1,-0.423%
15,CC(C)=CCN1CC2(CCN(Cc3ncc[nH]3)CC2)CC1=O,-10.8%
16,CSc1cccc(CN(C)C(=O)Cn2ncc(N(C)C)cc2=O)c1,0.0849%
17,CSc1ncccc1C(=O)N(C)C(C)Cc1ccccn1 (stereo not given),2.28%
18,Cc1ccc(C(=O)N2CCC3(CC2)C(=O)NCCN3C)cc1O,-0.081%
19,Cc1ccc(CCNC(=O)CC2COCCN2S(=O)(=O)N(C)C)o1 (stereo not given),3.39%
20,O=C1NCC2(CCCN(C(=O)Cn3nc4ccccc4n3)CC2)O1 (stereo not given),-3.45%
21,O=C(NCCc1c[nH]cn1)c1ccc(S(=O)(=O)NC2CCOC2)cc1 (stereo not given),-1.91%
22,CCNC(=O)C(C)Oc1ccc(N(C)S(C)(=O)=O)cc1 (stereo not given),1.07%

row,SMILES,cytotoxicity at 10 µM
1,Cc1cc(C)nc(CCNC(=O)C(c2ccc(F)cc2)N(C)C)n1 (stereo not given),-40.1%
2,O=C(NCc1cc(O)ncn1)C1COc2ccccc2C1 (stereo not given),-9.76%
3,Cc1nc(CN2CCC(C(=O)O)(n3ccc(-c4ccco4)n3)CC2)co1,-12.1%
4,CCS(=O)(=O)N1CCC(c2nnc(Cn3cccn3)n2C2CC2)CC1,-14.2%
5,COc1ccccc1-c1cc(C(F)(F)F)c2c(C)nn(CC(=O)O)c2n1,5.25%
6,CCc1cnc(CN(C)C2CCN(Cc3nnc(C4CC4)n3C)C2)o1 (stereo not given),-5.09%
7,CSCCC(=O)N1CCCN(Cc2cnn(C(C)C)c2)CC1,-25.3%
8,CCOc1ccc(CNC(C)c2ccc3[nH]c(=O)[nH]c3c2)cc1 (stereo not given),-7.79%
9,OCCN1CCC(CNCc2ccccc2OC(F)(F)F)CC1,-13.7%
10,Cc1cnn(CC2CCCN2Cc2cc(C)on2)c1 (stereo not given),-8.51%
11,Cc1cc(C)n(CC2CN(Cc3nnc(C)o3)CCO2)n1 (stereo not given),-7.95%
12,CN(C)c1ccc(C(=O)Nc2cn[nH]c2)cc1,-0.279%
13,CN(Cc1ccco1)C(=O)NC1CCCN(c2ncccn2)C1 (stereo not given),-13.6%
14,COCCN1CCC(C(=O)c2cc(F)ccc2F)CC1,-9.47%
15,Cc1ccc(CC(=O)N2CCCC(n3nc(C)cc3C)C2)cn1 (stereo not given),-8.54%
16,COCCOc1ccc(NC(=O)C2CC(=O)N(CC3CC3)C2)cn1 (stereo not given),-30.7%
17,COCCOc1ccc(NC(=O)C2CC(=O)N(C3CC3)C2)cn1 (stereo not given),-6.93%
18,CN(C)c1ncccc1CNC(=O)N1CCCC1c1cccs1 (stereo not given),-12%
19,Cc1nc(C)n(CC2CCCCN2CC(=O)Nc2nnc(C)s2)n1 (stereo not given),-10.6%
20,NC(=O)CN1CCCN(C(=O)Cc2ccc(F)cc2)CC1,-9.17%
21,Cc1c(C(=O)N2CCCC(n3cccn3)C2)nnn1-c1ccccc1 (stereo not given),-3.45%
22,Cc1cnn(CC2CCCCN2C(=O)Cc2cn3ccsc3n2)c1 (stereo not given),-5.5%

row,SMILES,cytotoxicity at 10 µM
1,CCCc1nc(CN2CCCC(c3noc(C4CC4)n3)C2)no1 (stereo not given),-8.87%
2,Cc1ccc(CC(=O)N2CCN(C3CCOC3=O)CC2)cc1 (stereo not given),-18.7%
3,CCN(CC)CCNC(=O)c1cnc(C(C)(C)C)s1,-8.94%
4,CN(CCc1ccccn1)S(=O)(=O)N1CCCC1c1ccco1 (stereo not given),-14.8%
5,CC(C)c1ncncc1C(=O)NCCN1CCCS1(=O)=O,-8.98%
6,CCNc1cc2c(nn1)CCN(C(=O)c1ccnc(N(C)C)c1)C2,-20.9%
7,Cc1ccc(CN(C)C(=O)CN2CCOC(Cn3cncn3)C2)o1 (stereo not given),-7.98%
8,Cc1nc(C)n(CC2CCCN(c3ncnc4[nH]ccc34)C2)n1 (stereo not given),12.8%
9,c1ncn(CC2CN(CC3CCCC3)CCO2)n1 (stereo not given),4.93%
10,CS(=O)(=O)NCc1cncc2c1CCN(C(=O)c1cccnc1)C2,5.12%
11,COc1cc(COCC2CCN(Cc3cccnc3)CC2)cc(OC)c1,0%
12,CC(C)NC(=O)N1CCC2(CCC(=O)N2CCN2CCCC2)CC1,3.7%
13,CCO[C@H]1CC[C@H]2[C@H]1OCCN2CCOCc1ccccc1,-111%
14,Cc1ccoc1C(=O)N1CC[C@@H]2CN(C3CCOCC3)CCO[C@@H]2C1,-120%
15,O=C1[C@H]2CN(c3ncccn3)C[C@H]2CN1Cc1ccncc1,-12.1%
16,COCC1CN(Cc2csc(C)n2)Cc2nccn2C1 (stereo not given),3.16%
17,CCS(=O)(=O)N1CCC[C@]2(C(=O)N(C)C)CN(c3ccccn3)C[C@@H]2C1,-8.93%
18,Cc1cc(C(=O)N2CCC3(CC2)C(=O)N(C)CCN3CC2CC2)c(C)o1,-96.5%
19,CN1CC(=O)N(c2ccccc2)CC12CCN(C(=O)CC1CC1)C2 (stereo not given),0.972%
20,Cc1cc(CCC(=O)Nc2nncs2)nc(C2CCCN2)n1 (stereo not given),-28%
21,COCCC(=O)NCCn1nc(C2CCNC2)c2cccnc21 (stereo not given),-16.5%
22,O=C(c1cccnc1)N1C[C@H]2CC[C@@H](C1)N(Cc1ncc[nH]1)C2,-13.2%
